Measured values: paper PMC10357933 (RSC Medicinal Chemistry, 2023)
Where two headings read alike, the source gives them in different places.

Key:
[1] = Conductometry in DMSO; assay type: physicochemical; details: for Conductivity ΛM: 1.0 mM solution in DMSO; for Increase of molecular conductivity upon 10-fold dilution: diluted solutions 0.1 to 1.0 mM in DMSO
Procedure, shortened: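 Test compound dissolved at 1.0 mM, or as indicated, in freshly distilled DMSO (conductivity ≤3 × 10−8 […]). Conductivity measured at 25 ± 2 °C immediately after complete dissolution, then after 24 h and after 48 h.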

[2] = biological target: 3CL^pro (SARS-CoV-2) (Severe acute respiratory syndrome coronavirus 2, UniProt P0DTD1); assay type: biochemical
[3] = biological target: PL^pro (SARS-CoV-2) (Severe acute respiratory syndrome coronavirus 2, UniProt P0DTD1); experiment: biochemical
[4] = tested on: SARS-CoV-2 B.1; experiment: Antiviral activity against SARS-CoV-2 in Caco-2-F03 cells; assay type: cell-based; details: for Effect on viral activity at higher dosages: overlapping with toxicity
[5] = biological target: PL^pro (SARS-CoV) (Severe acute respiratory syndrome coronavirus, UniProt P0C6X7); assay type: biochemical; details: read-out: IC50 PL^pro (SARS-CoV)
[6] = biological target: T1, SARS-CoV-2 PL^pro (Severe acute respiratory syndrome coronavirus 2, UniProt P0DTD1); experiment: Zn-ejection assay with FluoZin-3; assay type: biochemical; details: 0.5 μM PLpro, 100 min
[7] = biological target: T1, SARS-CoV-2 PL^pro; experiment: Michaelis-Menten kinetics with SARS-CoV-2 PLpro; assay type: biochemical
[8] = tested on: CaCo-2 cells; experiment: Toxicity against host cells; assay type: cell-based, human; details: 25 to 500 μM, 24 h / 48 h
Procedure, shortened: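 Caco-2 cells were grown to almost confluent monolayers in 96-well plates. Test compound was given as a DMSO stock (DMSO 0.2%) diluted in DMEM with 1% fetal calf serum and 50 mg L−1 gentamicin, at 25–500 μM. Exposure was 24 h and 48 h at 37 °C/5% CO2. Viability was measured by crystal violet staining as % of untreated control, in three independent experiments.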

[9] = 3CL^pro, 50 μM, ± SD of 2 experiments
[10] = read-out: IC50 PL^pro (SARS-CoV-2), mean ± SD of 2 independent experiments

SMILES | Conductivity ΛM ([1]; 24 h) [S mol^−1 cm^2] | Conductivity ΛM ([1]; 48 h) [S mol^−1 cm^2] | Conductivity ΛM ([1]; start) [S mol^−1 cm^2] | Percentage of activity of the enzyme in presence of 50 μM of the test compound [2, 9] [%] | IC50 [3, 10] [nM] | also measured
CCn1c[n+](CC)c2ccccc21.[Ag][I] [Ag-1b, 1,3-Diethyl-benzimidazolium silver(I) iodide] | 9.31 | 9.70 | 8.44 | 110 ± 0 | 240 ± 110 | Effect on viral activity at higher dosages [4]: completely terminated viral activity
O=[N+]([O-])[O-].[Ag+] [AgNO3, silver nitrate, reference compound] | 38 | 38 | 38 | 97 ± 6 | 700 ± 270 | Conductivity ([1]; in DMSO, periods up to 48 h): 38 S mol^−1 cm^2; IC50 [5]: 12000 ± 870 nM
CCn1c[n+](CC)c2ccc(OC)cc21.[Ag][I] [Ag-2b, 1,3-Diethyl-5-methoxy-benzimidazolium silver(I) iodide] | 9.25 | 9.82 | 9.19 | 115 ± 4 | 430 ± 60 | –
CC(C)n1c[n+](C(C)C)c2ccccc21.[Ag][I] [Ag-3b, 1,3-Diisopropyl benzimidazolium silver(I) iodide] | 7.00 | 6.69 | 6.67 | 111 ± 14 | 190 ± 40 | Increase of molecular conductivity upon 10-fold dilution [1]: only slightly increased; Effect on viral activity at higher dosages [4]: completely terminated viral activity
CCn1c[n+](CC)c2ccccc21.[Cl][Ag] [Ag-1a, 1,3-Diethyl benzimidazolium silver(I) chloride] | 3.09 | 3.31 | 3.00 | 106 ± 2 | 210 ± 30 | –
COc1ccc2c(c1)n(C(C)C)c[n+]2C(C)C.[Ag][I] [Ag-4b, 1,3-Diisopropyl-5-methoxy-benzimidazolium silver(I) iodide] | 6.92 | 7.32 | 6.72 | 116 ± 2 | 390 ± 70 | Enzymatic activity (% of untreated control) ([3]; 0.75 μM, after 60 min): approx. 40%; Enzymatic turnover (% of untreated control) ([3]; 0.75 μM, from beginning up to 30 min of exposure): approx. 60%; IC50 [5]: 13700 ± 1020 nM; Zn ejection efficacy ([6]; 1.0 μM compound): low efficacy; Zn ejection efficacy ([6]; 10 μM compound): high efficacy; Mechanism of inhibition ([7]; Lineweaver-Burk, parallel lines): uncompetitive enzyme inhibitor; Ki (enzyme-substrate-inhibitor complex) ([7]; uncompetitive model): 480 ± 220 nM; Cytotoxicity against almost confluent Caco-2 cell layers [8]: non-toxic up to 500 μM; IC50 ([4]; read-out: IC50 antiviral efficacy (spike protein staining)): 580 nM
CC(=O)O.[Ag+].c1ccc(CN2[CH-]N(Cc3ccccc3)C(c3ccccc3)=C2c2ccccc2)cc1 [SBC3, reference compound] | 2.25 | 2.31 | 2.15 | – | – | Increase of molecular conductivity upon 10-fold dilution [1]: 2–4 fold; Inhibition of 3CL^pro enzymatic activity [2]: some moderate inhibition; Percentage of activity of the enzyme in presence of 50 μM of the test compound [2]: >50 (70 ± 4%); IC50 ([2]; read-out: IC50 3CL^pro (SARS-CoV-2)): > 50000 nM; IC50 ([3]; read-out: IC50 PL^pro (SARS-CoV-2)): 260 ± 30 nM
CC(C)n1c[n+](C(C)C)c2ccccc21.[Cl][Ag] [Ag-3a, 1,3-Diisopropyl benzimidazolium silver(I) chloride] | 2.70 | 2.67 | 2.34 | 116 ± 5 | 210 ± 20 | Increase of molecular conductivity upon 10-fold dilution [1]: 2–4 fold
CCN(CC)C(=S)SSC(=S)N(CC)CC [Disulfiram, reference compound] | – | – | – | – | – | Zn ejection efficacy ([6]; 1.0 μM compound): low efficacy; Zn ejection efficacy ([6]; 10 μM compound): high efficacy
COc1ccc2c(c1)n(C(C)C)c[n+]2C(C)C.[Cl][Ag] [Ag-4a, 1,3-Diisopropyl-5-methoxy-benzimidazolium silver(I) chloride] | 2.25 | 2.40 | 2.15 | 115 ± 4 | 220 ± 110 | –
CCn1c[n+](CC)c2ccc(OC)cc21.[Cl][Ag] [Ag-2a, 1,3-Diethyl-5-methoxy-benzimidazolium silver(I) chloride] | 3.13 | 3.37 | 2.94 | 98 ± 15 | 180 ± 20 | –
COc1ccc2c(c1)n(C(C)C)c[n+]2C(C)C [compound 4, 1,3-Diisopropyl-5-methoxy-benzimidazolium iodide] | – | – | – | – | – | IC50 [3]: > 100000 nM
